Assay results from ChEMBL document CHEMBL1147736, “Trisubstituted acridines as G-quadruplex telomere targeting agents. Effects of extensions of the 3,6- and 9-side chains on quadruplex binding, telomerase activity, and cell proliferation” (J Med Chem, 2006).
pEC50, pIC50: −log10 of the molar value. Calls of active or inactive are those of the source. The rule behind the calls is not given here.

Assays:
[1] = target: Telomerase reverse transcriptase (Homo sapiens, UniProt O14746); test: Inhibition of telomerase activity from human A2780 cells; type: functional, cell-based
Telomerase reverse transcriptase, sequence (O14746 whole entry): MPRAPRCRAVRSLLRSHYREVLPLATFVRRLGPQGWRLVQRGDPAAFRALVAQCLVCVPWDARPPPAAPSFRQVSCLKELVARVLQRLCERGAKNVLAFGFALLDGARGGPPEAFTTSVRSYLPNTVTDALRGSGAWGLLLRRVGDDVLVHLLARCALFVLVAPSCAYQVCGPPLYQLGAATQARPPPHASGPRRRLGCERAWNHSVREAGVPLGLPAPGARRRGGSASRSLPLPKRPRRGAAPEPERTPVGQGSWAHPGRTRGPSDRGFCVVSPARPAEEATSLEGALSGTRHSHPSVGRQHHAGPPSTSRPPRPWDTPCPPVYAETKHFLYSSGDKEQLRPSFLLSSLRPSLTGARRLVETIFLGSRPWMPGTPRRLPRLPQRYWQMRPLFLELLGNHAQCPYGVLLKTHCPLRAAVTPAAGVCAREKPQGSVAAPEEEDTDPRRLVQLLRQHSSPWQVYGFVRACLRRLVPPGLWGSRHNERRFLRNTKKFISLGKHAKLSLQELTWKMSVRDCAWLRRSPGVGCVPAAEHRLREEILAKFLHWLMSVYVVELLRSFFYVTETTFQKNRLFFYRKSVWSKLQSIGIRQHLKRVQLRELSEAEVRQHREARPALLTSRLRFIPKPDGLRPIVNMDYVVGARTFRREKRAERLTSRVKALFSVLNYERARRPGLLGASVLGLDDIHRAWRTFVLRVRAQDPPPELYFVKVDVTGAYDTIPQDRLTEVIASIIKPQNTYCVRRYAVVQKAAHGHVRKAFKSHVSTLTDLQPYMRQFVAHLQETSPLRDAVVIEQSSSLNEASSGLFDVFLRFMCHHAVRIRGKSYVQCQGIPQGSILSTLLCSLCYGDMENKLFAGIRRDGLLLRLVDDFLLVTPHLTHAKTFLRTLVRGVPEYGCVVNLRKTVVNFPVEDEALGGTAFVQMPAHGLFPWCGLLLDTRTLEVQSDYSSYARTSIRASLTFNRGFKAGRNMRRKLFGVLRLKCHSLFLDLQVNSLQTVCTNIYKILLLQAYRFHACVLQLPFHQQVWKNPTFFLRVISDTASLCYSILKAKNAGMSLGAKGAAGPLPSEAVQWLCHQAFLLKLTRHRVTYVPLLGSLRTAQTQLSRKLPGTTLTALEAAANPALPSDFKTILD
In short: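 TRAP assay with A2780 protein extract, Bradford-quantified. ACX primer (1 µM) and Taq added, 33 PCR cycles. Products on 10% PAGE with SYBR Green I, quantified by gel scanning against a no-protein or heat-inactivated control. Result reported as telEC50.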

[2] = target: DNA polymerase I, thermostable (Thermus aquaticus) (UniProt P19821); test: Inhibition of TAQ polymerase activity at 2 uM
DNA polymerase I, thermostable (Thermus aquaticus), sequence (P19821 whole entry): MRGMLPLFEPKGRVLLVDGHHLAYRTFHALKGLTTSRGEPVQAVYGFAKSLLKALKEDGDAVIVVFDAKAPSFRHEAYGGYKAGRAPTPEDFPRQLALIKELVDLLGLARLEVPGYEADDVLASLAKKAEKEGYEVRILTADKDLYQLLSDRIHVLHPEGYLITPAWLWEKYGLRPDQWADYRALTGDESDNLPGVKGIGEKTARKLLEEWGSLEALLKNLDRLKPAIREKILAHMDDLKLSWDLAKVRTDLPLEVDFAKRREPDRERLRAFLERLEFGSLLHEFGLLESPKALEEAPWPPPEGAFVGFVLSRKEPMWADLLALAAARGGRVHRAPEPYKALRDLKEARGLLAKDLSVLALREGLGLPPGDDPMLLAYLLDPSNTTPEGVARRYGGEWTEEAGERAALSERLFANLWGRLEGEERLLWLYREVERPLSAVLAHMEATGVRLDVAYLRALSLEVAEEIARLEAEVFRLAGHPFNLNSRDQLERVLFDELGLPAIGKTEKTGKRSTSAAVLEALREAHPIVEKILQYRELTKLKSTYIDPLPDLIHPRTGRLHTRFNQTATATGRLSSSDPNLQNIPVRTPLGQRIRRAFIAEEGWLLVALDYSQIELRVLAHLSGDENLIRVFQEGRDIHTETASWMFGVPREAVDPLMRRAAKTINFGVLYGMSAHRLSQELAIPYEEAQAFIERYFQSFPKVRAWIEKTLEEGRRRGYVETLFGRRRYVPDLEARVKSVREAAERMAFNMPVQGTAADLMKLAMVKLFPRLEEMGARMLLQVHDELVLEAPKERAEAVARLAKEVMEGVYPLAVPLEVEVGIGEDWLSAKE
In short: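 PCR with TS forward primer, NT reverse primer (0.5 µM), TSNT template (200 pM), 1 mM MgCl₂, 20 µM dNTPs and 1.25 U Taq, plus compound. Run: 92 °C 2 min, then 33 cycles of 92/52/72 °C. 36 bp product resolved on 10% polyacrylamide gel, stained with SYBR Green I.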

MCF7 [3] = test: Cytotoxicity in human MCF7 cells by SRB assay; type: functional, cell-based
IMR-90 = test: Cytotoxicity in human IMR90 cells by SRB assay; type: functional, cell-based
Nucleic Acid = test: Ratio of binding constant of compound binding to human quadruplex DNA over that of duplex DNA; type: nucleic-acid assay
In short: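 Streptavidin-chip SPR (BIAcore 2000/3000) with biotinylated quadruplex or -AATT- duplex DNA loaded at 25 nM. Run in HEPES buffer pH 7.4 (0.20 M KCl, 3 mM EDTA, P20) at 25 °C. Steady-state RU from sensorgram plateaus, flow 10–30 µL/min, plotted against free compound concentration to fit binding constants. Value is the ratio of quadruplex to duplex constants.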

MCF7 [4] = test: Increase in senescence in MCF7 cells by staining with SA-beta-Gal at 1 uM; type: functional, cell-based; settings: Homo sapiens
In short: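 MCF7 cells in DMEM, counted and reseeded on day 1, treated that day and re-dosed on day 4 each week, over 4 weeks. Weekly, 1 × 10⁵ cells seeded with compound for about 24 h, then fixed and stained with X-gal solution (citrate/phosphate pH 6.0, ferro/ferricyanide) overnight at 37 °C. Blue cells counted by light microscopy as percentage of total versus vehicle control.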

pEC50 [1]	inhibition [2]	Ratio (Nucleic Acid)	SMILES	pIC50 (MCF7 [3])	pIC50 (IMR-90)	Activity (MCF7 [4])
5.16	< 25%	5.8	CN(C)c1ccc(Nc2c3ccc(NC(=O)CCCCCN4CCCC4)cc3nc3cc(NC(=O)CCCCCN4CCCC4)ccc23)cc1	< 4.60	< 4.60	
6.49		0.6	O=C(CCCN1CCCC1)Nc1ccc2c(Nc3ccc(NC(=O)CCN4CCCC4)cc3)c3ccc(NC(=O)CCCN4CCCC4)cc3nc2c1	< 4.60	< 4.60	
5.28		1.2	O=C(CN1CCCC1)Nc1ccc2cc3ccc(NC(=O)CN4CCCC4)cc3nc2c1			
	< 25%	31	CN(C)c1ccc(Nc2c3ccc(NC(=O)CCN4CCCC4)cc3nc3cc(NC(=O)CCN4CCCC4)ccc23)cc1		< 4.60	
< 4.70			O=C(CCN1CCCC1)Nc1ccc(Nc2c3ccccc3nc3ccccc23)cc1			
6.93		12.8	O=C(CCCN1CCCC1)Nc1ccc(Nc2c3ccc(NC(=O)CCN4CCCC4)cc3nc3cc(NC(=O)CCN4CCCC4)ccc23)cc1	< 4.60	< 4.60	
6.59		1.6	O=C(CCCCN1CCCC1)Nc1ccc2c(Nc3ccc(NC(=O)CCN4CCCC4)cc3)c3ccc(NC(=O)CCCCN4CCCC4)cc3nc2c1	< 4.60	< 4.60	
7.00	< 25%	48	CN(C)c1ccc(Nc2c3ccc(NC(=O)CCCN4CCCC4)cc3nc3cc(NC(=O)CCCN4CCCC4)ccc23)cc1	5.06	< 4.60	Active
6.84		72	O=C(CCCCCN1CCCC1)Nc1ccc2c(Nc3ccc(NC(=O)CCN4CCCC4)cc3)c3ccc(NC(=O)CCCCCN4CCCC4)cc3nc2c1	< 4.60	< 4.60	
7.17		29	O=C(CCN1CCCC1)Nc1ccc(Nc2c3ccc(NC(=O)CCN4CCCC4)cc3nc3cc(NC(=O)CCN4CCCC4)ccc23)cc1	< 4.60	< 4.60	
6.78		10.9	O=C(CCN1CCCC1)Nc1ccc2c(Nc3ccc(NC(=O)CN4CCCC4)cc3)c3ccc(NC(=O)CCN4CCCC4)cc3nc2c1	< 4.60	< 4.60	
5.71	< 25%	4.5	CN(C)c1ccc(Nc2c3ccc(NC(=O)CCCCN4CCCC4)cc3nc3cc(NC(=O)CCCCN4CCCC4)ccc23)cc1	< 4.60	< 4.60	
